# Assay outcomes as filed in PubChem.
# AF4-AF9 inh = inhibitors of AF4 peptide binding to AF9, primary screen, biochemical, AlphaScreen, biotin-AF4 peptide, FLAG-AF9, single point; 350,000 compounds, 0.47% hits; inhibition, % at 10 µM; Protein AF-9 (Homo sapiens), P42568; AID 651704, 2012;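 active = every replicate reaching a set inhibition limit, whatever the replicate mean, cut at about 25% in these data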;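 note: 0% = plate neutral control median and 100% = total signal loss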
# RAD52 inh = RAD52 DNA annealing inhibitors, primary screen, biochemical, FRET, single point, set 2; recombinant RAD52 DNA annealing, FRET fluorescence; inhibition, % at 18.7 µM; 360,000 compounds, 0.46% hits; AID 651710, 2012;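 active = every replicate showing at least 50% inhibition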
# S100A4 MyoIIA = inhibitors of S100A4-myosin IIA peptide binding, primary screen, biochemical, fluorescence polarization, TAMRA-MyoIIA peptide. Protein S100-A4 (Homo sapiens), P26447. inhibition, % at 10.7 µM. 360,000 compounds, 0.14% hits. AID 652163, 2013;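 active = mean inhibition of at least 70% across replicates, with every replicate also reaching that level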
# Target sequence (P26447 whole entry, looked up): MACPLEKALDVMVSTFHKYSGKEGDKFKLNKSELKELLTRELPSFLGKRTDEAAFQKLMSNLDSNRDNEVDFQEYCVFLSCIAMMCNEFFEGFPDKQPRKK
#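 Test system: S100A4 monomer protein. Medium: HEPES buffer with Ca2+, pH 7.2. Reagent: fluorescent myosin IIA peptide, 5 nM. Compound dosing: single-point compound testing. Timing: 5 min between mix addition and reading. Benchmarks: DMSO neutral and TFP positive wells.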
# GSIS activator = GLuc luminescence reporter in INS-1E cells, primary screen for activators of glucose-dependent secretion of insulin. AID 743287, 2014. 370,000 compounds, 0.61% hits. INS-1E GLuc reporter insulin secretion, 2-3 h. activation, % at 16.6 µM;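 active = lowest replicate activation of at least 40%, so every replicate reaches that level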;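 note: 0% = median of neutral control wells and 100% = median of IBMX positive control wells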
# RAD54 inh = inhibitors of human RAD54 branch migration, primary screen, biochemical, fluorescence, single point. RAD54 Holliday junction branch migration, FAM/BHQ fluorescence. inhibition, % at 10.4 µM. 360,000 compounds, 0.14% hits;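 active = mean normalized replicate activity at least 40 and at least half of replicates scoring 40 or more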;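 note: 0% = median of neutral control wells and 100% = median of positive control wells; inhibitors cause a drop in the FAM fluorescence signal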
# Starred values were filed as active, the others as inactive; . = no result shown. In the library only some 1.3% were active in any assay of this set; here they are far more common.
SMILES,AF4-AF9 inh,RAD52 inh,S100A4 MyoIIA,GSIS activator,RAD54 inh
CCCCc1c(-c2ccccc2OC)ncn1C(C)c1ccc(Cl)cc1 (centres undefined),12,-34,10,55*,.
COc1ccc(C2CC(=O)Oc3c(C(CCN4CCCCC4)c4ccc(N(C)C)cc4)c(OC)cc(OC)c32)cc1 (centres undefined),44*,19,-3,.,4
CN(C)c1ccc2c(c1)[C@H]1C[C@H](CC(=O)N3CCCCC3)O[C@H](CO)[C@H]1O2,-1,-74,-3,3,.
O=C(NC1CCC1)[C@@H]1[C@@H](CO)[C@@H]2Cn3c(ccc(/C=C/c4ccccc4)c3=O)[C@@H]2N1Cc1cncnc1,-2,-42,8,-2,-12
Cc1ccc(C2(CCNS(=O)(=O)c3ccc(C)cc3)CCOC(C(C)C)C2)cc1 (centres undefined),.,.,.,5,.
COc1ccc(CN(C)C[C@@H]2Oc3ccc(NC(=O)NC4CCCCC4)cc3C(=O)N([C@@H](C)CO)C[C@H]2C)cc1,0,6,9,-3,63*
COc1cccc(CNC(=O)CCn2c(=O)oc3ccccc32)c1,.,.,.,.,-8
C[C@@H]1CN([C@H](C)CO)C(=O)c2ccccc2-c2ccccc2CO[C@@H]1CN(C)Cc1ccc(F)cc1,6,-5,23,-37,5
CC(=O)NC1C(=O)N(CCN2CCOCC2)c2ccc(Br)cc21 (centres undefined),16,23,-3,11,-18
COc1ccc2c(c1)CCc1c(C(=O)NCc3ccc(Cl)cc3)noc1-2,.,.,.,22,.
CCc1nnc(NC(=O)C(c2ccccc2)c2ccccc2)s1,-1,-9,-5,103*,3
Cc1cccc(CN(C)C[C@@H]2OCc3cn(nn3)CCCC(=O)N([C@H](C)CO)C[C@@H]2C)c1,-2,-2,2,0,5
COc1ccc2c3c(n(C)c2c1)[C@@H](CO)N(CC1CCCC1)CC31CCN(C(=O)CN(C)C)CC1,0,-64,-1,-18,.
CCNC(=S)N/N=C/c1ccc(OCCOc2ccccc2C)cc1,.,.,.,137*,0
O=c1c2c([N+](=O)[O-])cc([N+](=O)[O-])cc2nc2ccccn12,-15,-1,1,5,4
CCN1C(=O)C2(SC(NC(C)=O)=NN2C(C)=O)c2cc(C)cc(C)c21 (centres undefined),50*,0,-2,20,2
O=C(COc1ccc2ccc(=O)oc2c1)Nc1ccc(N2CCCCC2)cc1,47*,66*,7,13,0
O=C(NC(=S)Nc1cccc2[nH]ncc12)c1ccccc1,-2,-15,1,159*,0
CNC[C@@H](Cc1ccccc1)NC[C@@H](CC1CCCCC1)NCCCc1ccccc1,17,36,4,89*,31
N#Cc1ccc(COC(=O)c2cccnc2Cl)cc1,-1,0,-2,4,-2
CN(C)CC(=O)N1CCCCN2[C@H](CO)[C@H](c3ccc(/C=C/c4ccccc4)cc3)[C@@H]2C1,-2,55*,-2,38,16
CCc1ccc(C2c3[nH]c4ccccc4c3CCN2C(=O)CN2CCN(CC)CC2)cc1 (centres undefined),31*,37,3,-6,.
COc1ccc(-c2ccc3c(c2)[C@@H]2[C@@H](CCN2C(=O)c2ccc4c(c2)OCO4)[C@H](CO)N3C)cc1,4,7,1,0,13
CCOC(=O)c1c(N)n(C2CC(C)(C)NC(C)(C)C2)c2nc3ccccc3nc12,.,.,.,.,83*
CC(C)NC(=O)Nc1ccc2c(c1)C(=O)N([C@@H](C)CO)C[C@H](C)[C@@H](CN(C)C(=O)NC1CCCCC1)OCCCC[C@@H](C)O2,0,6,-5,5,-3
CC(C)NC(=O)N(C)C[C@@H]1Oc2ccc(NC(=O)Nc3ccccc3)cc2CC(=O)N([C@@H](C)CO)C[C@H]1C,2,9,-1,3,16
CCCCNc1nc(N)ncc1[N+](=O)[O-],1,-4,2,55*,3
Cc1ccc2nc(-c3ccc(SCC(=O)Nc4nnc(C)s4)nc3)[nH]c2c1,.,.,.,459*,.
COCC(=O)Nc1ccc2c(c1)C(=O)N(C)[C@H]1CC[C@H](CC(=O)OC)O[C@H]1CO2,.,.,.,2,-9
Nc1ccc(N=Nc2ccccc2O)c(N)c1,49*,-9,1,1,-2
